{"data": "Measured values collected from several papers", "target": "Megakaryocyte-associated tyrosine-protein kinase (MATK, Homo sapiens, UniProt P42679)", "One construct used (P42679 1-507)": "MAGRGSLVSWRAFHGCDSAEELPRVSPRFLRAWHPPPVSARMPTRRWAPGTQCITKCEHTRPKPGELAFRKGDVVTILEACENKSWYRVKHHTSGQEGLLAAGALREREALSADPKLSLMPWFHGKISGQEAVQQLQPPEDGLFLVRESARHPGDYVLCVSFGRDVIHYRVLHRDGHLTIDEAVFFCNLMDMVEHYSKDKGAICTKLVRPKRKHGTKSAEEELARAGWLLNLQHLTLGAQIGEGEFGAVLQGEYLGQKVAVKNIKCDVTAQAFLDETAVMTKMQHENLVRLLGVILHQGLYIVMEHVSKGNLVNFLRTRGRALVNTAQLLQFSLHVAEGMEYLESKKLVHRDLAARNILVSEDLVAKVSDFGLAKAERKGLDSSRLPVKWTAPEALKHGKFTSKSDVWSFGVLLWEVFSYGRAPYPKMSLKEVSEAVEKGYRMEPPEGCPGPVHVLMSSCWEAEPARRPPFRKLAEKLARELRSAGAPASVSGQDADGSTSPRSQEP"}
{"SMILES": "CNC(=O)c1cc(Oc2ccc(NC(=O)Nc3ccc(Cl)c(C(F)(F)F)c3)cc2)ccn1", "observed": "cell-free assay", "tested at": "0.5 µM", "endpoint": "remaining signal", "value": "114%"}
{"SMILES": "CC(C)(C)c1nc2c(s1)c1nc(N)ncc1c1ccc(NS(=O)(=O)c3c(F)cccc3F)c(F)c12", "observed": "enzyme activity", "action": "inhibitor", "technique": "radiometric", "tested at": "1 µM", "endpoint": "remaining activity", "value": "101%"}
{"SMILES": "N#CCCc1ccc2c(c1)-c1[nH]c3ccc([N+](=O)[O-])cc3c1CC(=O)N2", "observed": "cell-free assay", "tested at": "0.5 µM", "endpoint": "remaining signal", "value": "101%"}
{"SMILES": "CC1=C(C#N)C(c2ccc3c(c2)c(NC(=O)c2ccccc2C)nn3C)C(C#N)=C(C)N1", "observed": "cell-free assay", "technique": "competition with immobilised ligand", "tested at": "1 µM", "endpoint": "remaining binding", "value": "79%"}
{"SMILES": "Cc1cnn2ncc(-c3ccnc(N(C)C)n3)c2c1", "observed": "binding", "tested at": "1 µM", "endpoint": "remaining binding", "value": "100%"}
{"SMILES": "Nc1ncnc2occ(-c3ccc(NC(=O)Nc4cc(C(F)(F)F)ccc4F)cc3)c12", "observed": "cell-free assay", "action": "inhibitor", "tested at": "20 µM", "endpoint": "remaining signal", "value": "13%"}
{"SMILES": "CN(C)C(=O)Cn1cc(-c2nc([C@@](C)(c3ccc(-c4cnc(N)nc4)cc3)C3CC3)no2)cn1", "observed": "cell-free assay", "technique": "competition with immobilised ligand", "tested at": "1 µM", "endpoint": "remaining binding", "value": "77%"}
{"SMILES": "COc1cc2ncnc(Nc3ccc(Oc4ccccc4)cc3C)c2cc1OC", "observed": "enzyme activity", "action": "inhibitor", "tested at": "1 µM", "endpoint": "inhibition", "value": "0%"}
{"SMILES": "CCOCCn1cc(C(=O)Nc2ccc(-n3nc(-c4cccnc4)cc3C(F)(F)F)cn2)ccc1=O", "observed": "cell-free assay", "technique": "competition with immobilised ligand", "tested at": "1 µM", "endpoint": "remaining binding", "value": "90%"}
{"SMILES": "O=C(Nc1cnn(-c2csc(C(=O)NC3COC3)c2)c1)Nc1c(F)cccc1Cl", "observed": "enzyme activity", "action": "inhibitor", "tested at": "5 µM", "endpoint": "remaining activity", "value": "100%"}
{"SMILES": "CNC(=O)c1ccc(Nc2ncc(C(F)(F)F)c(NCc3nccnc3N(C)S(C)(=O)=O)n2)cc1", "observed": "cell-free assay", "technique": "competition with immobilised ligand", "tested at": "0.1 µM", "endpoint": "remaining binding", "value": "37%"}
{"SMILES": "Cc1ccc(C(=O)Nc2ccc(CN3CCN(C)CC3)c(C(F)(F)F)c2)cc1C#Cc1cnc2cccnn12", "observed": "enzyme activity", "action": "inhibitor", "tested at": "23.5 nM", "endpoint": "remaining activity", "value": "52%"}
